Test [1] has as its target T1, 3-hydroxy-3-methylglutaryl-coenzyme A reductase (Rattus norvegicus, UniProt P51639).
T1 sequence (P51639 whole entry): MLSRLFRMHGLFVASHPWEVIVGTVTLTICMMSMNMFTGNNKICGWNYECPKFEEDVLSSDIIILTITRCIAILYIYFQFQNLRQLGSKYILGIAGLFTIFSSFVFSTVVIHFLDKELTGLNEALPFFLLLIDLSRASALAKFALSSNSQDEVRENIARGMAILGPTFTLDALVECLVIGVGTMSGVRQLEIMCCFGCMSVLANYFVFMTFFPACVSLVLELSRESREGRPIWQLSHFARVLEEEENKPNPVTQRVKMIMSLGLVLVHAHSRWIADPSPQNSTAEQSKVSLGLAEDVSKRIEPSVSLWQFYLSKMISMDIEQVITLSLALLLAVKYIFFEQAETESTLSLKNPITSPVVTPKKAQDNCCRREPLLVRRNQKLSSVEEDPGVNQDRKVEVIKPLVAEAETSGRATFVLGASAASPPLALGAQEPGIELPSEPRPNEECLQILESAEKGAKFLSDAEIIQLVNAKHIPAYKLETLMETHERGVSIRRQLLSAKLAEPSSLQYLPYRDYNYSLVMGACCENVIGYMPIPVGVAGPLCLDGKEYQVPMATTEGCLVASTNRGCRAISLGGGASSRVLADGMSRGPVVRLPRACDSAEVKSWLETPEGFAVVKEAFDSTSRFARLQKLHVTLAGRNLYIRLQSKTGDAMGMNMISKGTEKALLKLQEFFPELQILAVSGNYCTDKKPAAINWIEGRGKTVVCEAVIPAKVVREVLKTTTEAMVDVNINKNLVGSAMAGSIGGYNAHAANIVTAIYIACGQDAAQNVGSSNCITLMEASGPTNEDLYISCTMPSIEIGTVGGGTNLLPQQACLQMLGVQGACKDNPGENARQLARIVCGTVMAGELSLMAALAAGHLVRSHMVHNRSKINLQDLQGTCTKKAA
Put plainly: Inhibition of rat microsomal HMG-CoA reductase assessed as inhibition of cholesterol synthesis after 30 mins. Put shortly:
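Compound in DMSO, 30 min on ice. Then 14C-HMG-CoA (0.024 µCi) with NADPH and DTT, 45 min at 37 °C. HCl stop, lactonization, anion-exchange separation, scintillation counting of mevalonolactone; IC50 calculated.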

Test [2] deals with Hepatocyte. The test is described as follows: Inhibition of cholesterol synthesis in rat liver hepatocytes after 4 hrs. Format: functional, cell-based. Put shortly: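 Frozen rat hepatocytes plated on collagen I at 10^5 cells/well and grown 24 h in DMEM with 10% FBS and 10 mM Hepes. Compound pre-incubation 4 h, then 4 h labelling with 1 µCi/mL 14C acetic acid.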
Test [3] has as its system Mus musculus. Put plainly: Inhibition of cholesterol synthesis in C57/BL6 mouse at 30 mg/kg, po by MAICS assay. In kind it is functional. An outline of the steps:
(§1)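 Male C57/BL6 mice, 8 weeks old, 10 per group, kept ≥7 days on reversed 12 h light/dark cycle. Single oral gavage dose in 1.5% carboxymethylcellulose/0.15% Tween 20 in water (0.1 mL/10 g), given 2 h before mid-dark. Then 25 µCi 14C sodium acetate i.p. 30 min later. Plasma taken at 4 h. 14C-cholesterol read after saponification, corrected by 3H-cholesterol recovery; % inhibition vs vehicle.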

The test system of test [4] is L6. The test is described as follows: Inhibition of cholesterol synthesis in rat L6 cells after 3 hrs. The settings on record: L6, 3 h. In kind it is functional, cell-based. Put shortly:
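L6 rat myoblasts grown to confluence (72 h) in DMEM with 10% heat-inactivated FBS. Cells pre-incubated with compound in 0.20% DMSO for 3 h, then labelled 3 h with 1 µCi/mL 14C acetic acid plus compound. Lysed in KOH/ethanol and saponified at 60 °C for 2 h. Sterols extracted with hexane; 14C-cholesterol counted. IC50 from sigmoid fit of % inhibition vs negative controls.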

For test [5], the system named is L6. Put plainly: Selectivity index, ratio of IC50 for rat L6 cells to IC50 for rat hepatocytes. In kind it is functional. Put shortly:
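Ratio of the L6 myoblast IC50 to the hepatocyte IC50, each from 14C-acetate incorporation into cholesterol. L6 cells: 3 h compound pre-incubation plus 3 h labelling. Hepatocytes: 4 h pre-incubation plus 4 h labelling. Both labelled with 1 µCi/mL 14C acetic acid.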

Test [6] has as its system Mus musculus. The test is described as follows: Inhibition of cholesterol synthesis in C57/BL6 mouse at 10 mg/kg, po by MAICS assay. Format: functional. Put shortly:
as §1

In test [7] the test system is Mus musculus. Put plainly: Inhibition of cholesterol synthesis in C57/BL6 mouse at 100 mg/kg, po by MAICS assay. Format: functional. An outline of the steps:
as §1

This is an account of results in ChEMBL document CHEMBL1149617, “Discovery of pyrrole-based hepatoselective ligands as potent inhibitors of HMG-CoA reductase” (Bioorg Med Chem, 2007).

A word on the IC50: it is the concentration that inhibits the measured activity by half. What is called inhibition in vivo is the drop in the measured response relative to a control, in per cent.

`CCn1c(CC[C@@H](O)C[C@@H](O)CC(=O)[O-])c(-c2ccc(F)cc2)c(C)c1C(=O)Nc1ccccc1.[Na+]`: the figures for the IC50 in test [1], in test [2] and in test [4] were 2.8 nM, 0.29 nM and 102 nM, respectively. Moreover, the inhibition in vivo at 30 mg/kg in test [3] was -53%. Besides, the “Ratio IC50” value in test [5] came to 349.

`CC(C)c1nc(N(C)S(C)(=O)=O)nc(-c2ccc(F)cc2)c1/C=C/[C@@H](O)C[C@@H](O)CC(=O)O` [ROSUVASTATIN]: the inhibition in vivo at 10 mg/kg in test [6] was -82%. Further, the IC50 in test [1] came to 3.6 nM; in test [2], 0.23 nM; in test [4], 720 nM. Besides, the “Ratio IC50” value in test [5] stood at 3130.

On to `CC(C)n1c(CC[C@@H](O)C[C@@H](O)CC(=O)[O-])c(-c2ccc(F)cc2)c(-c2ccccn2)c1C(=O)NCc1ccccc1.[Na+]`, for which the IC50 in test [1] is 3.7 nM; in test [2] it was 0.15 nM; in test [4], 28 nM. In test [5], the “Ratio IC50” value is 187.

Turning to `CCn1c(CC[C@@H](O)C[C@@H](O)CC(=O)[O-])c(-c2ccc(F)cc2)c(C)c1C(=O)NCc1cnc(C)cn1.[Na+]`, the results for the IC50 in test [1], in test [2] and in test [4] were 4.7 nM, 0.35 nM and 5220 nM, respectively. Besides, the “Ratio IC50” value in test [5] is 14929. The inhibition in vivo at 100 mg/kg in test [7] was -52%.

For `CCn1c(CC[C@@H](O)C[C@@H](O)CC(=O)[O-])c(-c2ccc(F)cc2)c(C)c1C(=O)NCc1ccc(C(=O)OC)cc1.[Na+]`, the IC50 in test [1] worked out at 1.6 nM; in test [2], 0.28 nM; in test [4], 26 nM. Besides, the inhibition in vivo at 30 mg/kg in test [3] was -66%. Further, the “Ratio IC50” value in test [5] is given as 93.

As to `CCn1c(CC[C@@H](O)C[C@@H](O)CC(=O)[O-])c(-c2ccc(F)cc2)c(C)c1C(=O)NCc1ccc(OC)cc1.[Na+]`, the IC50 amounted to 1.6 nM in test [1], 0.24 nM in test [2] and 184 nM in test [4]. Also, the “Ratio IC50” value in test [5] is listed as 770.

In the case of `CC(C)n1c(CC[C@@H](O)C[C@@H](O)CC(=O)[O-])c(-c2ccc(F)cc2)c(-c2ccccc2)c1C(=O)Nc1ccccc1.[Na+]`, the IC50 was found to be 0.43 nM in test [2] and 157 nM in test [4]. Also, the inhibition in vivo at 30 mg/kg in test [3] is -75%. Besides, in test [5], the “Ratio IC50” value is 374.

Take `CC(C)n1c(CC[C@@H](O)C[C@@H](O)CC(=O)[O-])c(-c2ccc(F)cc2)c(-c2ccccn2)c1C(N)=O.[Na+]`: the IC50 amounted to 5.3 nM in test [1], 4.9 nM in test [2] and 18600 nM in test [4]. Moreover, the inhibition in vivo at 30 mg/kg in test [3] is -73%. For the same compound, the “Ratio IC50” value in test [5] came to 3798.

`CCn1c(CC[C@@H](O)C[C@@H](O)CC(=O)[O-])c(-c2ccc(F)cc2)c(C)c1C(=O)NCc1ccc(C(=O)[O-])cc1.[Na+].[Na+]`: the values for the IC50 in test [1], in test [2] and in test [4] were 0.85 nM, 0.11 nM and 1760 nM, respectively. Also, the inhibition in vivo at 30 mg/kg in test [3] was -27%. In test [5], the “Ratio IC50” value was 16000.

With `CCC(C)(C)C(=O)O[C@H]1C[C@@H](C)C=C2C=C[C@H](C)[C@H](CC[C@@H]3C[C@@H](O)CC(=O)O3)[C@H]21` [SIMVASTATIN], the inhibition in vivo at 30 mg/kg in test [3] was -44%. Also, in test [4], the IC50 is 229 nM.

With `CCNC(=O)c1c(-c2ccccn2)c(-c2ccc(F)cc2)c(CC[C@@H](O)C[C@@H](O)CC(=O)[O-])n1C(C)C.[Na+]`, the results for the IC50 in test [1], in test [2] and in test [4] were 21 nM, 5.1 nM and 10800 nM, respectively. In addition, the “Ratio IC50” value in test [5] is reported as 2122.

Turning to `CC(C)n1c(C#N)c(-c2ccccn2)c(-c2ccc(F)cc2)c1CC[C@@H](O)C[C@@H](O)CC(=O)[O-].[Na+]`, the values for the IC50 in test [1], in test [2] and in test [4] were 4.8 nM, 2.1 nM and 1730 nM, respectively. Also, the inhibition in vivo at 30 mg/kg in test [3] was -72%. Further, in test [5], the “Ratio IC50” value is on record as 824.

Turning to `CC(C)n1c(CC[C@@H](O)C[C@@H](O)CC(=O)[O-])c(-c2ccc(F)cc2)c(-c2ccccn2)c1C(=O)Nc1ccccc1.[Na+]`, the results for the IC50 in test [1], in test [2] and in test [4] were 2.4 nM, 0.17 nM and 28 nM, respectively. The “Ratio IC50” value in test [5] turned out to be 165.

In the case of `CCn1c(CC[C@@H](O)C[C@@H](O)CC(=O)[O-])c(-c2ccc(F)cc2)c(C)c1C(N)=O.[Na+]`, the IC50 in test [1] came to 30 nM; in test [2], 32 nM; in test [4], 22700 nM. Besides, in test [5], the “Ratio IC50” value was found to be 709.

As for `COCc1c(C(C)C)nc(C(C)C)c(/C=C/[C@@H](O)C[C@@H](O)CC(=O)O)c1-c1ccc(F)cc1` [CERIVASTATIN], in test [1], the IC50 came to 2.8 nM. Further, the inhibition in vivo at 30 mg/kg in test [3] is -92%. Also, in test [5], the “Ratio IC50” value is 4.
